Source: PubChem BioAssay
FN deposition inh: fibronectin deposition inhibition; AH1F fibroblasts, Alexa488-fibronectin deposition fluorescence, overnight; inhibition, % at 12.6 µM; hit rate 0.086% among 350,000;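 active means mean inhibition across replicates of 30% or more, regardless of how many single replicates reach that level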;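 further: positive control wells lacked labelled fibronectin entirely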
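Schedule: 1 h cell adhesion before compound, then overnight fibronectin incubation; test system: AH1F fibroblast monolayer depositing Alexa488-labelled fibronectin into matrix; quantity: 10000 AH1F cells per well; probe or stimulus: fluorescent fibronectin at 24 nM final; signal: fluorescence, ex 485 nm, em 525 nm; evaluation: percent inhibition as loss of matrix-bound fibronectin fluorescence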
CaV13 FRET inh: Primary screen for inhibitors of IQ motif and Ca2+-dependent inactivation inhibitor domain binding in CACNA1D, Förster resonance energy transfer in living cells, …; hit rate 0.098% among 340,000; AID 743397; HEK cells, CFP/YFP FRET ICDI-IQ, plate reader, 10 min; percent FRET-ratio fall versus neutral wells; inhibition, % at 12.3 µM;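 active means mean replicate inhibition of at least 30% and at least 1% of replicates passing that level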;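 further: 0% = median of the neutral control wells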
NPR2 activator: GC-B (human) receptor activation; P20594; HEK293-GC-B cells, CNP EC30, cGMP TR-FRET; 0% at EC30 CNP, 100% saturating CNP; activation, % at 10 µM; hit rate 0.11% among 370,000;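 active means activation at 10 µM reaching about 35% in either raw or pattern-adjusted values, limit read from the data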
CASP6 VEID inh: caspase-6 (human) enzyme inhibition; P55212; purified caspase-6, Z-VEID-R110 cleavage fluorescence; inhibition, % at 12.5 µM; hit rate 0.53% among 350,000; AID 686996;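 active means mean inhibition across replicates at least about 35%, with every replicate also reaching that limit, limit read from the data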;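 further: 0% = median of neutral control wells and 100% = no fluorescence left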
Target sequence (P55212 24-179 limits assumed): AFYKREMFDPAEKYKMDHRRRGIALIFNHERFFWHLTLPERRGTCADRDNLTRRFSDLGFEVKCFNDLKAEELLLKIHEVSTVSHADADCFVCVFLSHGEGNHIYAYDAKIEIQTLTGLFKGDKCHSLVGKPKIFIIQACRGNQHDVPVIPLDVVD
Target sequence (P55212 194-293 limits assumed): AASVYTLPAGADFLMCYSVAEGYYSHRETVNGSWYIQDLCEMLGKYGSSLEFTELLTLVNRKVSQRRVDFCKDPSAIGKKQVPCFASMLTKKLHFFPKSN
NSD2 HMT inh: blocks human histone methyltransferase NSD2 | O96028 | NSD2 peptide methylation, AlphaScreen, 120 min | inhibition, % at 12.5 µM | hit rate 0.54% among 310,000; in the data active means inhibition above about 50%
GC-A act: GC-A (human) enzyme activation. P16066. HEK293 GC-A cells, cGMP TR-FRET, EC30 ANP; 0% at EC30 ANP, 100% saturating ANP. activation, % at 10 µM. hit rate 0.14% among 370,000; in the data active means activation above about 40%
Active calls of the source: *; ! = a repeat was not active. Rows were chosen to be rich in hits. Some 0.99% of all compounds tested hit in one or more screens of this group.

OC(CNC1CCCc2ccccc21)COc1c(Cl)cccc1Cl (stereo unspecified) was read as FN deposition inh 42*, CaV13 FRET inh -9, NPR2 activator -13, CASP6 VEID inh 3, NSD2 HMT inh 9 and GC-A act -12.
For COc1ccc(/C=C2\C(=N)N3N=C(CC(=O)N4CCOCC4)SC3=NC2=O)cc1 the results were FN deposition inh 2, CaV13 FRET inh -2, NPR2 activator -1, CASP6 VEID inh -1, NSD2 HMT inh 5 and GC-A act 1.
For COc1ccc(S(=O)(=O)Nc2cccc(N(C)S(C)(=O)=O)c2)cc1Br the results were CaV13 FRET inh -6, NPR2 activator 37*, NSD2 HMT inh -1 and GC-A act 34.
For CCOC(=O)c1cc2c(=Cc3ccc(N(C)C)cc3)c3ccccc3n2[n+]1C the results were FN deposition inh 5, CaV13 FRET inh -12, NPR2 activator -19, CASP6 VEID inh 97*, NSD2 HMT inh 37 and GC-A act -16.
CC(C)NC(=O)CN(C(=O)CCC(=O)Nc1nccs1)c1ccc2c(c1)OCO2 was read as FN deposition inh 5, CaV13 FRET inh -5, NPR2 activator 2, CASP6 VEID inh 2, NSD2 HMT inh -5 and GC-A act -1.
Screening CC(=O)N1[C@H](CO)[C@H](c2ccc(-c3ccc(F)cc3)cc2)[C@@H]1CNC(=O)C1CC1 returned FN deposition inh -9.
For CCC(=O)Nc1ccc2c(c1)C(=O)N(C)C[C@H](OC)[C@@H](C)CN(C(=O)C1CC1)[C@@H](C)CO2 the results were FN deposition inh 4 and CASP6 VEID inh 1.
For CCCNC(=O)[C@@H]1[C@@H](CO)[C@@H]2Cn3c(cccc3=O)[C@@H]2N1C(=O)C1CCC1 the results were FN deposition inh 6 and CASP6 VEID inh -3.
`COCC(=O)N1C[C@H]2[C@@H](c3ccccc31)[C@H](CO)N2Cc1ccccc1F` gave CASP6 VEID inh -2.
Screening COc1ccc2c(c1)oc(=O)c1cc(OC)ccc12 returned NPR2 activator -6, CASP6 VEID inh -3 and GC-A act 3.
`COC(=O)CCCC1=CC2=CC(=O)C(C)(OC(=O)c3cccs3)C(=O)C2=CN1Cc1ccco1` (stereo unspecified) gave FN deposition inh -6, CaV13 FRET inh -4, NPR2 activator -2, CASP6 VEID inh 47* and GC-A act 1.
For CCCNC(=O)C[C@H]1CC[C@@H]2[C@H](COc3ccc(NC(=O)c4ccc(Cl)cc4)cc3C(=O)N2C)O1 the results were FN deposition inh 6 and CASP6 VEID inh 0.
COc1ccccc1CNC(=O)COC(=O)c1ccc([N+](=O)[O-])o1 was read as FN deposition inh 8, CaV13 FRET inh -5, NPR2 activator 3, CASP6 VEID inh 35*, NSD2 HMT inh 0 and GC-A act -4.
For Cc1cc(OCc2nc(N)nc(N)c2-c2ccc(Cl)c(Cl)c2)ccc1[N+](=O)[O-] the results were FN deposition inh 34*, CaV13 FRET inh -4, NPR2 activator -13, CASP6 VEID inh -2, NSD2 HMT inh -2 and GC-A act -19.
`CC(=O)NNc1cc(N2CCOCC2)nc(N2CCOCC2)n1` gave FN deposition inh 0, CaV13 FRET inh active, NPR2 activator -4, CASP6 VEID inh 2 and GC-A act 3.
Screening C[C@]12c3[nH]c4ccc(Cl)cc4c3CCN1C(=O)[C@@H](CC(=O)NCc1ccco1)C[C@@H]2C(=O)N1CCCCC1 returned FN deposition inh 34*, CaV13 FRET inh -8, NPR2 activator -6, CASP6 VEID inh 0 and GC-A act -8.
CC(Sc1ccc2ccccc2n1)C(=O)O (stereo unspecified) was read as FN deposition inh 3, CaV13 FRET inh -5, NPR2 activator 29, NSD2 HMT inh -1 and GC-A act 48*!.
Screening COc1ccc2c(c1)c(=O)oc1c(C)c(OCc3cc(C(=O)O)oc3C)ccc12 returned FN deposition inh -2, CaV13 FRET inh -4, NPR2 activator -3, CASP6 VEID inh 51* and GC-A act -3.
CCOc1ccccc1/C=C(\C(=O)O)c1ccc(S(=O)(=O)N2CCCCC2)s1 was read as FN deposition inh -2, CaV13 FRET inh -16, NPR2 activator -1, CASP6 VEID inh 36*, NSD2 HMT inh 13 and GC-A act 3.
`O=C(C[C@@H]1CC[C@H](NC(=O)Nc2ccc(C(F)(F)F)cc2)[C@H](CO)O1)NCc1cc(F)cc(F)c1` gave CASP6 VEID inh 2.
C[C@H]1CCCCO[C@H](CN(C)C(=O)Nc2cccc3ccccc23)[C@@H](C)CN([C@@H](C)CO)C(=O)c2cc(NC(=O)Nc3ccc(C(F)(F)F)cc3)ccc2O1 was read as CASP6 VEID inh -1.
Screening CC(/C=C1\SC(=S)N(NC(=O)c2ccc(C)cc2)C1=O)=C\c1ccccc1 returned NSD2 HMT inh 1.
Screening C[C@@H]1CCCCO[C@@H](CN(C)C)[C@@H](C)CN([C@H](C)CO)C(=O)c2cc(NC(=O)C3CCCCC3)ccc2O1 returned CASP6 VEID inh 0.
For O=C1NC(=O)/C(=C\c2ccc(O)cc2O)S1 the results were FN deposition inh -6, CaV13 FRET inh -5, NPR2 activator -4, CASP6 VEID inh 87*, NSD2 HMT inh 102* and GC-A act -1.
Screening COc1cc(/C=C(\C(=O)O)c2ccc(S(=O)(=O)N3CCCC3)s2)ccc1OCCC(C)C returned FN deposition inh -5, CaV13 FRET inh -3, NPR2 activator -2, CASP6 VEID inh 45*, NSD2 HMT inh 8 and GC-A act -5.
`CCN(C(=O)COC(=O)c1cccc2ccccc12)c1c(N)n(Cc2ccccc2)c(=O)[nH]c1=O` gave FN deposition inh -11, CaV13 FRET inh -6, NPR2 activator 0, CASP6 VEID inh 7, NSD2 HMT inh 0 and GC-A act -4.
Screening CCO/C=C1/C(=O)N(c2ccccc2OC)C(=O)c2ccccc21 returned FN deposition inh 8, CaV13 FRET inh -1, NPR2 activator 7, CASP6 VEID inh 38*, NSD2 HMT inh 3 and GC-A act 4.
`O=C(C[C@@H]1CC[C@@H]2[C@H](COC[C@H](O)CN2CC2CCCCC2)O1)NCc1ccc(Cl)cc1` gave FN deposition inh 4 and CASP6 VEID inh 1.
